pIC50: −log10 of the molar value. The source made the active and inactive calls. No cut-off for these calls is given here.
Tests used:
Mus musculus [1] = test: In vivo inhibition of SPPL2a in mouse assessed as accumulation of CD74/p8 in splenocyte lysate at 1 to 3 mg/kg administered via oral gavage as single dose measured 16 hrs post dose by Western blot method; assay type: functional, organism-based
In short: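 Mice gavaged in 0.5% MC:0.5% Tween or PEG:D5W 3:1. Spleens dissociated, red cells lysed with ACK, 1 × 10^6 cells lysed with protease inhibitors; 18 μg lysate on 10% gel, blotted, CD74 full length and p8 detected with rat anti-mouse CD74 In-1 and Alexa488 anti-rat IgG, LiCor scan; p8/full-length ratio expressed as percent of reference compound ratio.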

[2] = Total plasma concentration in mouse at 10 mg/kg administered via oral gavage measured after 16 hrs post dose by LC/MS/MS analysis; assay type: ADME, organism-based
In short: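 Mice dosed by oral gavage in 0.5% MC:0.5% Tween or PEG:D5W 3:1. 50 μL blood taken retro-orbitally into LiHep tubes; in chronically dosed animals the trough sample came before the morning dose. Kept on ice, plasma separated by centrifugation at 2823g, 5 min, stored at −20 °C until analysis.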

Mus musculus [3] = test: In vivo inhibition of gamma-secretase dependent Notch1 signaling in mouse assessed as effect on Hes1 mRNA level in thymus at 3 to 30 mg/kg, po bid administered at 8 and 16 hrs dosing interval between first and second dose respectively for 11 days measured 16 hrs post last dose on day 12 by RT-PCR analysis; assay type: organism-based
In short: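 Thymus and jejunum excised into RNALater, 4 °C overnight, washed, frozen at −80 °C; total RNA from 10 mg tissue by MagNA Pure LC; Hes1 measured by TaqMan real-time PCR; significance by two-tailed heteroscedastic Student's t-test.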

Mus musculus [4] = test: Immunomodulatory activity in mouse assessed as reduction in transition T1 B cells in splenocyte at 3 to 30 mg/kg administered via oral gavage bid at 8 and 16 hrs dosing interval between first and second dose respectively for 11 days measured 16 hrs post last dose on day 12 by flow cytometry; assay type: functional, organism-based
In short: (§1)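 Mice gavaged with compound in 0.5% MC:0.5% Tween or PEG:D5W 3:1. Spleens dissociated in GentleMACS, filtered at 40 μm, ACK red-cell lysis, counted; 1 × 10^6 splenocytes stained 30 min on ice in HBSS/2% FBS/5 mM EDTA with antimouse panels for B-cell subsets (B220, CD21, CD23, IgM, IgD) or dendritic cells (PDCA1, CD11c, MHCII, lineage markers); analyzed on Fortessa flow cytometer.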

Mus musculus [5] = test: Immunomodulatory activity in mouse assessed as reduction in follicular B cells in splenocyte at 3 to 30 mg/kg administered via oral gavage bid at 8 and 16 hrs dosing interval between first and second dose respectively for 11 days measured 16 hrs post last dose on day 12 by flow cytometry; assay type: functional, organism-based; in short: as §1
Mus musculus [6] = test: Immunomodulatory activity in mouse assessed as reduction in transition T2 B cells in splenocyte at 3 to 30 mg/kg administered via oral gavage bid at 8 and 16 hrs dosing interval between first and second dose respectively for 11 days measured 16 hrs post last dose on day 12 by flow cytometry; assay type: functional, organism-based; in short: as §1
Mus musculus [7] = test: Immunomodulatory activity in mouse assessed as reduction in myloid dendritic cells in splenocyte administered via oral gavage bid at 8 and 16 hrs dosing interval between first and second dose respectively for 11 days measured 16 hrs post last dose on day 12 by B220 staining based flow cytometry; assay type: functional, cell-based
[8] = Drug uptake in Lewis rat spleen at 3 mg/kg, po bid after 24 hrs by LC/MS/MS analysis; assay type: ADME, organism-based; details: read-out: Drug uptake
[9] = Total concentration in Lewis rat blood at 10 mg/kg, po bid after 24 hrs by LC/MS/MS analysis; assay type: ADME, organism-based; details: read-out: Drug uptake
[10] = Total plasma concentration in mouse at 100 mg/kg, po administered as single dose after 4 hrs by LC/MS/MS analysis; assay type: ADME, organism-based
[11] = biological target: T1, Signal peptide peptidase-like 2A (Mus musculus, UniProt Q9JJF9); test: Inhibition of SPPL2a in mouse whole blood assessed as increase in CD74/p8 accumulation after 5.5 hrs by Western bot method
T1 sequence (Q9JJF9 whole entry): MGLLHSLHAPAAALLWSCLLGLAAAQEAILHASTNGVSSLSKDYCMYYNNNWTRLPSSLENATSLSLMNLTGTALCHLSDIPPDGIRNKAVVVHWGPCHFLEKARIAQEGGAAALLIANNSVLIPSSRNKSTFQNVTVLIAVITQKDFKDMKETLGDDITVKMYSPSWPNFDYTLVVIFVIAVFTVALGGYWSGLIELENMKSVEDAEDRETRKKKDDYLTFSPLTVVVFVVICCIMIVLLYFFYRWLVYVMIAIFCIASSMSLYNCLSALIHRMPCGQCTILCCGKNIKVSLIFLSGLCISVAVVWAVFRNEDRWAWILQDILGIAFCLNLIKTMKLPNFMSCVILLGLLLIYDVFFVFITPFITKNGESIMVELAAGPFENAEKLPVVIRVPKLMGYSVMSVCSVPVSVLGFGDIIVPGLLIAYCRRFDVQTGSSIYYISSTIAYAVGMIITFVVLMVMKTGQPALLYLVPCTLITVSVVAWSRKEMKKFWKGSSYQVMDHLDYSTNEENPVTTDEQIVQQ
In short: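 Mouse whole blood (200 μL) with compound from 20× stock, 0.5% DMSO final, 5.5 h at 37 °C, 5% CO2 with rotation. RBC lysis, washes, lysis in Tris pH 6.8/Triton/deoxycholate buffer; Western blot with rat anti-mouse CD74 (In-1); p8 band intensity normalized to CD74 full-length/β-actin for dose response.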

[12] = Stability in human liver microsomes at […] preincubated for 3 mins followed by NADPH addition measured after 1 hr in presence of GSH and [13C2-15N-glycine]-GSH by HPLC/MS method; assay type: ADME, microsome; details: read-out: Stability

SMILES | inhibition (Mus musculus [1]) | concentration at 16 h [2] | Activity (Mus musculus [3]) | Activity (Mus musculus [4]) | Activity (Mus musculus [5]) | Activity (Mus musculus [6]) | Activity (Mus musculus [7]) | concentration at 24 h [8] | concentration at 24 h [9] | concentration at 4 h [10] | pIC50 [11] | remaining at 1 h [12]
Cc1ncc(F)cc1NC(=O)C[C@H](C(=O)N[C@@H]1C(=O)N2CC3(CC3)CN2C(=O)c2ccccc21)C1CC1 | inactive | 11.8 nM | Non-Toxic | Active | Active | Active | Dose-dependent effect | 860 nM | 1390 nM | – | – | –
Cc1ccccc1NC(=O)C[C@@H](C)C(=O)N[C@@H]1C(=O)N2CCCN2Cc2ccccc21 | – | – | – | – | – | – | – | – | – | 2090 nM | 6.26 | 70.8%

Reference: ChEMBL document CHEMBL4043282, “Discovery of the First Potent, Selective, and Orally Bioavailable Signal Peptide Peptidase-Like 2a (SPPL2a) Inhibitor Displaying Pronounced Immunomodulatory Effects In Vivo” (J Med Chem, 2018)
